# An excerpt weighted towards active compounds, which were near 2.1% of everything screened.
# PGC1a acetyl inh: modulators of PGC1a acetylation; inhibition, % at 15.6 µM; AID 651687; actives 0.17% (n = 350,000); U2OS PGC1a acetylation, AlphaScreen anti-acetyl-lysine; with virally co-expressed GCN5 acetyltransferase;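 active = every replicate shows inhibition of at least 40%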;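 note: 0% = neutral control wells and 100% = positive control wells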
# AF4-AF9 inh: blocks AF4 peptide binding to human AF9. P42568. AlphaScreen, biotin-AF4 peptide binding to FLAG-AF9. inhibition, % at 10 µM. actives 0.47% (n = 350,000);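 active = every replicate reaching a set inhibition limit, whatever the replicate mean, cut at about 25% in these data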;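 note: 0% = plate neutral control median and 100% = total signal loss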
# Target sequence (P42568 whole entry, looked up): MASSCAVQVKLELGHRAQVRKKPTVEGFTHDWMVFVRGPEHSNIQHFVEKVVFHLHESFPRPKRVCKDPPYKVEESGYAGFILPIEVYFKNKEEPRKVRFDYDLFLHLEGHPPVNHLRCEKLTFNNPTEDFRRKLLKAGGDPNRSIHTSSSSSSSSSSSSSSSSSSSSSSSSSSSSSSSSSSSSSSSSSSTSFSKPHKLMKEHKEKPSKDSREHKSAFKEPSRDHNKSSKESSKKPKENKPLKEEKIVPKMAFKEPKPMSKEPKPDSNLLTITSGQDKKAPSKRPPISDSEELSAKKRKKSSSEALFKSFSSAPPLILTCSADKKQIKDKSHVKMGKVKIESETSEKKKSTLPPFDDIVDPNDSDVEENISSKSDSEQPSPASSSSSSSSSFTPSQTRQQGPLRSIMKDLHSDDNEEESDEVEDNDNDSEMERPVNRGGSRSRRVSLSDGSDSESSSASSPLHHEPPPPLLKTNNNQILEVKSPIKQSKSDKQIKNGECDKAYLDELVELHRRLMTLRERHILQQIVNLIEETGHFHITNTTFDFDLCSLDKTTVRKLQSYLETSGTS
# EWS-Fli inh: inhibitors of EWS/Fli oncoprotein transcriptional activity; A673 NR0B1-luciferase reporter, viability-normalised; AID 651661; inhibition, % at 12.6 µM; actives 0.67% (n = 350,000);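 active = mean inhibition of at least 50% after viability correction, with every replicate also passing that limit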;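 note: firefly luciferase signal divided by Alamar Blue viability fluorescence both relative to DMSO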
# INS-1E GSIS act: primary screen for activators of insulin secretion dependent on glucose, INS-1E cells, GLuc reporter luminescence; actives 0.61% (n = 370,000); INS-1E GLuc reporter insulin secretion, 2-3 h; activation, % at 16.6 µM;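 active = lowest replicate activation of at least 40%, so every replicate reaches that level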;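 note: 0% = median of neutral control wells and 100% = median of IBMX positive control wells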
# Xi reactivation: activators of X-chromosome reactivation in mouse fibroblasts. XiGFP mouse fibroblasts, % GFP-positive cells imaging, 3 d; cells co-treated with 5-aza-dC sensitizer; scaled so ellipticine positive control = 100%. activation, % at 7.58 µM. actives 0.055% (n = 360,000);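 active = mean normalized replicate activation at least 10% and every replicate at or above 10%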;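 note: 0% = median of on-plate neutral control wells and 100% = ellipticine 6 µM median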
#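 assay system = SV40-immortalized XiGFP fibroblast cells, line 68-5-11 | buffer or medium = DMEM plus 5-aza-dC sensitizer | doses = single-point pinned compound dosing | times = 3-day compound exposure, then 15 min fixation at room temperature | benchmarks = positive control ellipticine, 6 µM final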
# PAX8 inh HTS: inhibitors of PAX8 transcriptional activity in RMG-I cells | RMG-I TPO-luciferase reporter, SteadyGlo, 24 h | inhibition, % at 12.6 µM | actives 1.2% (n = 360,000);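 active = mean replicate inhibition at least 60% with every replicate also reaching 60%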;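 note: luciferase light reporting Pax8 driven TPO promoter activity; plate controls were median of neutral control wells for no effect and mitoxantrone controls for full effect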
# Numbers without * were called inactive; · = no result shown.
SMILES,PGC1a acetyl inh,AF4-AF9 inh,EWS-Fli inh,INS-1E GSIS act,Xi reactivation,PAX8 inh HTS
CCSc1ccc2nnc(-c3ccc(F)cc3)n2n1,2,4,-9,61*,·,·
CC(C)CC#Cc1ccc2c(c1)O[C@@H](CN(C)Cc1ccc(F)cc1)[C@H](C)CN([C@@H](C)CO)S2(=O)=O,-3,0,31,7,-2,28
CN(N=Nc1ccc([N+](=O)[O-])cc1)c1ccccc1,-1,7,-106,-4,0,-171
C[C@@H]1CCCCO[C@@H](CN(C)CC2CCCCC2)[C@H](C)CN([C@@H](C)CO)C(=O)c2cc(NS(=O)(=O)c3ccc(Cl)cc3)ccc2O1,-1,·,8,-10,0,12
COc1cccc(S(=O)(=O)N2CC[C@H]3[C@@H](CO)N(C)c4ccc(C#Cc5ccc(F)cc5)cc4[C@H]32)c1,-8,0,5,14,0,85*
COc1ccc(NC(=O)C2CCN(S(=O)(=O)c3cccc4nonc34)CC2)cc1OC,-4,26*,6,-6,0,-20
O=C(Nc1cccc(S(=O)(=O)C(F)(F)F)c1)[C@H]1C[C@H](O)[C@@H](CO)O1,4,-5,-7,8,0,15
Cc1ccc(S(=O)(=O)Nc2ccc3c(c2)C(=O)N([C@@H](C)CO)C[C@H](C)[C@@H](CN(C)C(=O)Nc2cccc4ccccc24)OCCCC[C@H](C)O3)cc1,-20,-3,14,25,0,70*
CO[C@H]1CN(C)C(=O)c2cc(NC(=O)c3ccccc3)ccc2OC[C@@H](C)NC[C@H]1C,1,-5,7,8,1,-4
COc1cccc(NC(=O)COc2ccc3c(c2)CCC3)c1,-8,-3,-3,-12,0,-38
O=C1C=C(N2CCCCC2)c2ccccc2C1=O,-25,4,-2,-34,0,87*
C[C@H]1CN([C@@H](C)CO)C(=O)c2cccc(NC(=O)c3cnccn3)c2O[C@@H]1CN(C)C(=O)Nc1ccccc1,0,-3,1,18,0,-15
O=Nc1c2cc3ccccc3[nH]c-2c2ccccc12,-16,2,-119,·,1,-33
CCCCCCCCCCn1c2c(c(=N)c3c1CCC3)CCC2,·,·,·,339*,·,·
Oc1cc(-c2ccc(N3CCCCC3)nc2)cc2cccnc12,11,·,·,·,·,·
COc1ccc(Nc2nc(-c3ccccc3)nc3ccccc23)cc1S(=O)(=O)N1CCOCC1,-6,-29,14,3,0,65*
COc1ccc(CCN(C)C(=O)COc2cccc(-n3cnnn3)c2)cc1OC,0,-1,-8,83*,0,-17
COC(=O)C1=C(C)N(Cc2ccccc2C(F)(F)F)C(=NCc2ccc3c(c2)OCO3)NC1c1cccc(F)c1 (centres undefined),·,·,18,49*,0,-10
Cc1cc(C)cc(OCC(=O)OC/C(O)=C(\C#N)c2nc3ccccc3[nH]2)c1,·,·,·,43,0,-2
CCNc1nc(C)nc2c1oc1ccccc12,16,·,·,67*,·,·
COc1ccc(S(=O)(=O)N(C)C[C@@H]2OCCCC[C@@H](C)Oc3ccc(NS(=O)(=O)c4cccs4)cc3C(=O)N([C@@H](C)CO)C[C@@H]2C)cc1,3,4,8,6,1,6
CCOCC(=O)Nc1c(C(=O)OCC)oc2ccccc12,-6,·,·,44*,·,·
C[C@H]1CN([C@@H](C)CO)C(=O)c2cc(-c3ccc(C#N)cc3)cnc2O[C@@H]1CN(C)C(=O)c1ccccc1,-7,-2,-12,2,0,·
c1ccc(-c2nc(NCC3CC3)nc3ccsc23)cc1,7,-2,-3,78*,0,-1
O=C(c1ccccn1)N1C[C@H]2[C@@H](c3ccccc31)[C@@H](CO)N2C(=O)Nc1ccccc1F,-15,-2,5,-7,0,-14
SMILES,PGC1a acetyl inh,AF4-AF9 inh,EWS-Fli inh,INS-1E GSIS act,Xi reactivation,PAX8 inh HTS
COc1cc(C(=O)NC2CCN(C)CC2)ccc1Nc1ncc2c(n1)N(C1CCCCC1)CCC(=O)N2C,·,1,76*,14,1,-212
COc1cc(/C=N/NC(=S)Nc2cccc(C(=O)O)c2)ccc1O,11,-6,81*,1,0,80*
C[C@H](CO)N1C[C@H](C)[C@@H](CN(C)S(=O)(=O)c2ccc(Cl)cc2)OCCCC[C@H](C)Oc2ccc(NC(=O)Nc3ccc(F)cc3)cc2C1=O,-2,-3,23,18,0,46
C[C@H]1CCCCO[C@H](CN(C)C)[C@@H](C)CN([C@@H](C)CO)C(=O)c2cc(NC(=O)Nc3ccc(C(F)(F)F)cc3)ccc2O1,-1,7,5,-1,0,33
C[C@@H]1CN([C@@H](C)CO)C(=O)Cc2cc(NC(=O)Cc3ccccc3)ccc2O[C@H]1CN(C)Cc1ccc(-c2ccccc2)cc1,-1,4,20,-13,0,79*
COc1ccccc1NC(=O)N1C[C@H]2[C@@H](c3ccccc31)[C@H](CO)N2C(=O)c1ccccc1,6,1,-1,2,0,7
C[C@@H]1CN([C@@H](C)CO)C(=O)Cc2cc(NC(=O)Cc3cn(C)c4ccccc34)ccc2O[C@@H]1CN(C)S(=O)(=O)c1ccccc1,-17,-1,9,-11,0,13
COc1nc(-c2ccccc2)cc(-c2ccc3c(c2)OCO3)c1C#N,·,1,59*,-5,0,10
CC(C)C#Cc1cnc2c(c1)C(=O)N([C@H](C)CO)C[C@H](C)[C@@H](CN(C)C(=O)c1cccnc1)O2,-5,-1,-16,12,-1,-55
